The text below walks through data of ChEMBL document CHEMBL2029317, “(Z)-2-(2-bromophenyl)-3-{[4-(1-methyl-piperazine)amino]phenyl}acrylonitrile (DG172): an orally bioavailable PPARβ/δ-selective ligand with inverse agonistic properties” (J Med Chem, 2012).

As a reminder, the IC50 is the concentration needed to halve the response being measured. Broadly, the half-life is the time in which the quantity being followed falls by half. High values mean slow loss, low ones fast loss. As usually defined, the clearance is a measure of how efficiently the substance is removed, as volume per time.

Data set [1] concerns the target T1, Peroxisome proliferator-activated receptor delta (Mus musculus) (UniProt P35396).
T1 sequence (whole entry): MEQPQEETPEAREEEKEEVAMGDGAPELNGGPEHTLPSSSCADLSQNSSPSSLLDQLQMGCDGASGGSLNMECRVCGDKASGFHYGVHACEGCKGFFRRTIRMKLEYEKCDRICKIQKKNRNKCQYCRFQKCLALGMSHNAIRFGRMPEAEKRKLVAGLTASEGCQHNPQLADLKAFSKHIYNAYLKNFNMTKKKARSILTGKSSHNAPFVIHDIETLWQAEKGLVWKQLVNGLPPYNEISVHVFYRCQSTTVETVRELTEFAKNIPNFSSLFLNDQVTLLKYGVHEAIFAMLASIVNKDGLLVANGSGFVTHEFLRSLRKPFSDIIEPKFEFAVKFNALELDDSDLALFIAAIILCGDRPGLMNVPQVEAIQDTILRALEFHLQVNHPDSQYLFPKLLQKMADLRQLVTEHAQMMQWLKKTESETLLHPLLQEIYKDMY
Kind of data set: Antagonist activity at PPARbeta/delta in mouse NIH3T3 cells coexpressing LexA assessed as decrease in L165,041-induced transcriptional activation at 1 uM after 48 hrs by luciferase reporter gene assay relative to control. The data set is classed as functional, cell-based. The method, boiled down:
(§1)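 NIH3T3 cells were transfected with LexA-PPARα, -PPARβ/δ or -PPARγ fusion plasmids plus the 7L-TATAi luciferase reporter. From 4 h post-transfection, cells received inhibitory ligand (1 μM) for 48 h. Agonists followed: GW7647 300 nM (PPARα), L165,041 1 μM (PPARβ/δ) or GW1929 300 nM (PPARγ), or agonist solvent. Induction is luciferase activity with agonist relative to solvent; triplicates with t test.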

The target of data set [2] is T2, Peroxisome proliferator-activated receptor alpha (Mus musculus) (UniProt P23204).
T2 sequence (whole entry): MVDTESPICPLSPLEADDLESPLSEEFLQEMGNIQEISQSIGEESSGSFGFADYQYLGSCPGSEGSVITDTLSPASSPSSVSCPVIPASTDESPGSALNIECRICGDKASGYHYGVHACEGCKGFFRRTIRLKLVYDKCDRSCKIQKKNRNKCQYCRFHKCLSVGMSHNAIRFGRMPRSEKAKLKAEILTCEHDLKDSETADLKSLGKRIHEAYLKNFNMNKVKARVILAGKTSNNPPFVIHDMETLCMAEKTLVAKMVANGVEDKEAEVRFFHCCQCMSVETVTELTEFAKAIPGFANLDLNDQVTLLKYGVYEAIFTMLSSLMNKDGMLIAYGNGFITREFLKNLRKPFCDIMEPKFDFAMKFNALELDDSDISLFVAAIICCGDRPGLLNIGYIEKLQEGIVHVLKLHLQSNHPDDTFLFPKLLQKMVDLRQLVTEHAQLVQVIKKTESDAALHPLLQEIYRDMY
Kind of data set: Antagonist activity at PPARalpha in mouse NIH3T3 cells coexpressing LexA assessed as decrease in GW7647-induced transcriptional activation at 1 uM after 48 hrs by luciferase reporter gene assay relative to control. The data set is classed as functional, cell-based. The method, boiled down: as §1
A general note: Reporter assays use an easily measured gene product as a stand-in for the process of interest.

Data set [3] has as its target T3, Peroxisome proliferator-activated receptor gamma (Mus musculus) (UniProt P37238).
T3 sequence (whole entry): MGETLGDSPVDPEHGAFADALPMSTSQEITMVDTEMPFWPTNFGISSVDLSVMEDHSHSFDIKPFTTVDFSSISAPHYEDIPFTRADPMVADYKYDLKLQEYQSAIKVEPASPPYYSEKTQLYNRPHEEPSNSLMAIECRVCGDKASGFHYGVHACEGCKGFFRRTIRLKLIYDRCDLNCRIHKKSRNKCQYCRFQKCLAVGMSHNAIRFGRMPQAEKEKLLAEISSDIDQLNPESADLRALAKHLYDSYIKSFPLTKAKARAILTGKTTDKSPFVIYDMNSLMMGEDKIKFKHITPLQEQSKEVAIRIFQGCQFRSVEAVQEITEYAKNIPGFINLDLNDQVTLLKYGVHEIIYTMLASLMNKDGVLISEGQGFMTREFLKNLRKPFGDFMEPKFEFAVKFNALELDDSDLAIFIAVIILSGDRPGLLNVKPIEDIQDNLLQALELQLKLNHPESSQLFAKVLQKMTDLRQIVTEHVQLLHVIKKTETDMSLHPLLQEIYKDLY
Description: Antagonist activity at PPARgamma in mouse NIH3T3 cells coexpressing LexA assessed as decrease in GW1929-induced transcriptional activation at 1 uM after 48 hrs by luciferase reporter gene assay relative to control. It is filed as functional, cell-based. A digest of the protocol:
as §1

The target in data set [4] is T4, Peroxisome proliferator-activated receptor delta (Mus musculus, UniProt P35396).
T4 sequence (P35396 whole entry): T1 sequence (whole entry)
Kind of data set: Displacement of fluormone Pan-PPAR Green from mouse recombinant GST-tagged PPARbeta/delta LBD after 60 mins by TR-FRET assay. For orientation: In TR-FRET formats the signal depends on donor and acceptor labels being close together.

Data set [5] addresses T1, Peroxisome proliferator-activated receptor delta (Mus musculus). Description: Inverse agonist activity at GST-tagged recombinant mouse PPARbeta/delta assessed as increase in corepressor peptide SMRT-ID2 interaction after 60 mins by TR-FRET assay. It is filed as functional. A digest of the protocol:
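LanthaScreen TR-FRET coregulator assay: recombinant GST-PPARβ/δ LBD, labelled by a terbium-coupled anti-GST antibody, was incubated with fluorescein-labelled SMRT-ID2 corepressor peptide and compound. Signal is the 520/495 nm emission ratio, as triplicate averages ± SD, with t test against untreated sample.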

The target in data set [6] is T5, Peroxisome proliferator-activated receptor alpha (Homo sapiens) (UniProt Q07869).
T5 sequence (whole entry): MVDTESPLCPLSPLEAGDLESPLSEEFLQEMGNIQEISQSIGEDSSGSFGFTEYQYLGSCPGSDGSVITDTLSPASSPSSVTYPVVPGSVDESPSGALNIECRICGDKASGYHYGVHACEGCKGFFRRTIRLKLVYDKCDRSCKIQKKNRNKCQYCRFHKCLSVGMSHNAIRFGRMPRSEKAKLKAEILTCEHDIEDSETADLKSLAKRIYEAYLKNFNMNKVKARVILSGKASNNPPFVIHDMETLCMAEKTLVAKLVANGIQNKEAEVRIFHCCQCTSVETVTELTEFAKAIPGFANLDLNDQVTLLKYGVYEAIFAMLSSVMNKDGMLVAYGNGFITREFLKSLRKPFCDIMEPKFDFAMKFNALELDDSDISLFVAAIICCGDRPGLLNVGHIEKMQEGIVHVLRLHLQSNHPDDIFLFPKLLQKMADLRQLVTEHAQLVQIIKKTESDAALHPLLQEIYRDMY
Description: Displacement of fluormone Pan-PPAR Green from PPARalpha at 100 to 1000 nM after 60 mins by TR-FRET assay.

Data set [7] has as its target T4, Peroxisome proliferator-activated receptor delta. Description: Inverse agonist activity at PPARbeta/delta in mouse C2C12 cells assessed as inhibition of Angptl4 expression after 24 hrs by RT-qPCR analysis. It is filed as functional, cell-based. In general terms: In qPCR the cycle at which signal appears reflects the starting amount.
The nature of data set [8]: Half life in CD1 mouse plasma at 1 mg/kg, iv. The data set is classed as ADME, organism-based. Further details: dose 1 mg/kg, route intravenous. A digest of the protocol:
(§2)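 Male CD-1 mice dosed iv by tail vein (1 mg/kg) or po by gastric gavage (5 mg/kg). Vehicle was DMSO/Solutol HS 15/PBS pH 7.4 (5/5/90, v/v/v). Blood was taken at eight time points from 10 min to 12 h, by parallel sampling of three mice per point. Plasma was acetonitrile-precipitated and analysed by HPLC-MS/MS, and basic PK parameters were derived.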

Data set [9] is described as follows: Clearance in CD1 mouse at 1 mg/kg, iv. As to conditions: in vivo. Details: dose 1 mg/kg, route intravenous. It is filed as ADME, organism-based. The method, boiled down:
as §2

Calls of active or inactive are those of the source. The calls are words filed in the database; no cut-off is given here.

As to `CN1CCN(c2ccc(/C=C(\C#N)c3ccccc3Br)cc2)CC1`, the outcome in [1] and in [5] was Active. Further, the outcome in [2], in [3] and in [6] was inactive. The IC50 in data set [4] worked out at 26.9 nM; in [7] it was 9.5 nM. The half-life in data set [8] turned out to be 1.27 h. For the same compound, in data set [9], the clearance came to 121 mL/min/kg.

As to `CN(C)c1ccc(/C=C(\C#N)c2ccccc2Cl)cc1`, the result in data set [1] and in data set [5] was Active. The result in [2], in [3] and in data set [6] was inactive. For the same compound, the values for the IC50 in [4] and in [7] were 180 nM and 52 nM, respectively. For the same compound, the half-life in data set [8] amounted to 1.27 h. Besides, the clearance in [9] was found to be 176 mL/min/kg.
